Measurements: ChEMBL document CHEMBL1123481, “Structure-activity relationships of (arylalkyl)imidazole anticonvulsants: comparison of the (fluorenylalkyl)imidazoles with nafimidone and denzimol” (J Med Chem, 1986)
Activity calls are given as the source filed them. The rule behind the calls is not given here.

Columns and labels:
Mus musculus [1] = assay: Compound was tested for effective dose in mice by maximal electroshock assay (administered per orally); assay type: functional; settings: po
Procedure, shortened: (§1)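 Mice were dosed orally across a range of doses, given in 5% acacia/water. Time of peak effect was found by shocking at 0.5, 1, 2, 3 and 4 h. Corneal electroshock was 40 mA, 0.1 s, ac. Each compound was retested at peak time with at least four doses and 12 mice per dose. The ED50 for prevention of tonic-extensor convulsion was calculated by Litchfield–Wilcoxon; 95% confidence limits are given.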

Mus musculus [2] = assay: Effective dose in mice by pentylenetetrazole assay (administered subcutaneously); No effect at highest dose of 400 mg/kg; assay type: functional, organism-based; parameters: dose 400 mg/kg
Procedure, shortened: (§2)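 Test compound was given orally to mice. At its previously determined time of peak effect, pentylenetetrazole (110 mg/kg in water, 10 mL/kg) was injected sc into the neck skin fold. Mice were watched for 15 min for presence or absence of a clonic seizure. Where protection was bell-shaped, the value is the dose giving maximum protection.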

Mus musculus [3] = assay: Effective dose in mice by horizontal screen assay (administered orally); No effect at highest dose of 400 mg/kg; assay type: functional, organism-based; parameters: dose 400 mg/kg
Procedure, shortened: (§3)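 Fasted, pre-trained male CF1 mice (20–25 g) were dosed orally across a range of doses, given as a suspension in 5% acacia/water. Each mouse was placed on a 13 cm square wire screen, and the screen was rotated 180°. The score was return to the top within 1 min. Time of peak effect was scanned at 0.5–4 h. Each compound was then retested at that time with at least 4 doses and 12 mice per dose.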

Mus musculus [4] = assay: Effective dose in mice by maximal electroshock assay, administered orally; assay type: functional; settings: po; procedure, shortened: as §1
Mus musculus [5] = organism: Mus musculus; assay: Compound was tested for time to peak anticonvulsant effect (TPE); assay type: functional
Procedure, shortened: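 Time to peak effect after oral dosing in 5% acacia/water was estimated by testing mice at 0.5, 1, 2, 3 and 4 h posttreatment in the MES and horizontal screen tests.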

Mus musculus [6] = organism: Mus musculus; assay: Potentiation of hexobarbital-induced sleeping time in mice; assay type: functional
Procedure, shortened: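 Groups of 10 fasted mice received compound orally at 10 mg/kg in 5% acacia/water (10 mL/kg). At the compound's time of peak effect they were given hexobarbital 100 mg/kg ip, solubilized with stoichiometric NaOH. Sleeping time, measured as loss of righting reflex, was recorded to the nearest minute. Values are mean ± SEM.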

Mus musculus [7] = assay: Compound was tested for effective dose in mice by horizontal screen assay (administered orally); Ca 550; assay type: functional; settings: po; procedure, shortened: as §3
[8] = biological target: T1, GABA-A receptor; anion channel (Rattus norvegicus) (UniProt O09028+P15431+P18506+P18508+P19969+P20236+P23574+P23576+P28471+P28473+P30191+P62813+P63079+P63138+Q91ZM7+Q9ES14); assay: In vitro displacement of [3H]flunitrazepam binding to cortical membranes at 5e-5M concentration
Procedure, shortened: (§4)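 Rat cortical membranes (180 μg protein) were incubated with 2 nM [3H]flunitrazepam in 50 mM Tris-HCl pH 7.4 for 40 min at 4 °C, with test compound at 5×10^-5 M, in triplicate. Samples were filtered and washed three times with ice-cold buffer. Nonspecific binding was defined with 3 μM diazepam. Results are given as % of control, mean ± SEM.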

[9] = biological target: T1, GABA-A receptor; anion channel (Rattus norvegicus); assay: In vivo displacement of [3H]flunitrazepam binding to rat cortical membranes after 20 mg/kg ip dose; assay type: organism-based; parameters: dose 20 mg/kg; settings: Membrane, at 20 mg/kg
Procedure, shortened: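 Male Sprague-Dawley rats (100 g; five per group) received saline or compound at 20 mg/kg ip. After 30 min, [3H]flunitrazepam (100 μCi/kg) was given iv via the tail vein. Rats were killed 20 min later. Cortex was homogenized in 50 mM Tris-HCl pH 7.4, and the particulate fraction was filtered and rinsed. Results are given as % of saline control, mean ± SEM.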

Mus musculus [10] = assay: Effective dose in mice by pentylenetetrazole assay (administered subcutaneously); assay type: functional; settings: sc; procedure, shortened: as §2
Mus musculus [11] = assay: Effective dose in mice by horizontal screen assay (administered orally); assay type: functional; settings: po; procedure, shortened: as §3
[12] = biological target: T1, GABA-A receptor; anion channel (Rattus norvegicus); assay: In vitro displacement of [3H]flunitrazepam binding from rat cortical membranes at 50 uM; assay type: cell membranes; settings: Membrane; procedure, shortened: as §4
Mus musculus [13] = assay: Compound was tested for effective dose in mice by pentylenetetrazole assay (administered subcutaneously);No effect at highest dose of 200 mg/kg; assay type: functional, organism-based; parameters: dose 200 mg/kg; procedure, shortened: as §2
Mus musculus [14] = assay: Compound was tested for effective dose in mice by horizontal screen assay (administered orally; No effect at highest dose of 200 mg/kg
Mus musculus [15] = assay: Compound was tested for effective dose in mice by pentylenetetrazole assay (administered subcutaneously); No effect at highest dose of 100 mg/kg; assay type: functional, organism-based; parameters: dose 100 mg/kg; procedure, shortened: as §2
Mus musculus [16] = assay: Compound was tested for effective dose in mice by pentylenetetrazole assay (administered subcutaneously); Ca 400; assay type: functional; settings: sc; procedure, shortened: as §2
Mus musculus [17] = assay: Compound was tested for effective dose in mice by horizontal screen assay (administered orally); No effect at highest dose of 200 mg/kg; assay type: functional, organism-based; parameters: dose 200 mg/kg; procedure, shortened: as §3
Mus musculus [18] = assay: Compound was tested for effective dose in mice by pentylenetetrazole assay (administered subcutaneously); No effect at highest dose of 800 mg/kg; assay type: functional, organism-based; parameters: dose 800 mg/kg; procedure, shortened: as §2
[19] = Compound was tested for its toxicity in rat; assay type: organism-based; settings: in vivo
Procedure, shortened: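 Female Fischer 344 rats were fasted and given a single oral gavage dose, four dose levels per compound, as a suspension in 10% aqueous acacia. Mortality was scored and the median lethal dose (LD50) was derived.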

[20] = Compound was tested for its toxicity in rat; Ca 4550; assay type: organism-based; settings: in vivo
Mus musculus [21] = assay: Compound was tested for effective dose in mice by pentylenetetrazole assay (administered subcutaneously); No effect at highest dose of 200 mg/kg; assay type: functional, organism-based; parameters: dose 200 mg/kg; procedure, shortened: as §2
Mus musculus [22] = assay: Compound was tested for effective dose in mice by maximal electroshock assay (administered orally); No effect at highest dose of 300 mg/kg; assay type: functional, organism-based; parameters: dose 300 mg/kg; procedure, shortened: as §1
Mus musculus [23] = assay: Compound was tested for effective dose in mice by horizontal screen assay (administered orally); No effect at highest dose of 300 mg/kg; assay type: functional, organism-based; parameters: dose 300 mg/kg; procedure, shortened: as §3
[24] = biological target: Gamma-aminobutyric acid receptor subunit gamma-1 (Rattus norvegicus) (UniProt P23574); assay: In vitro displacement of [3H]flunitrazepam binding to rat cortical membranes at 50 uM (No effect); assay type: cell membranes; settings: Membrane; procedure, shortened: as §4
Mus musculus [25] = assay: Compound was tested for effective dose in mice by horizontal screen assay (administered orally); No effect at highest dose of 800 mg/kg; assay type: functional, organism-based; parameters: dose 800 mg/kg; procedure, shortened: as §3
Mus musculus [26] = assay: Compound was tested for effective dose in mice by maximal electroshock assay (administered orally); No effect at highest dose of 800 mg/kg; assay type: functional, organism-based; parameters: dose 800 mg/kg; procedure, shortened: as §1
Mus musculus [27] = assay: Compound was tested for effective dose in mice by horizontal screen assay (administered orally); No effect at highest dose of 100 mg/kg; assay type: functional, organism-based; parameters: dose 100 mg/kg; procedure, shortened: as §3
Mus musculus [28] = assay: Effective dose in mice by horizontal screen assay (administered orally); No effect at highest dose of 200 mg/kg
Mus musculus [29] = assay: Effective dose in mice by pentylenetetrazole assay (administered subcutaneously); No effect at highest dose of 200 mg/kg

Sequence of Gamma-aminobutyric acid receptor subunit gamma-1 (Rattus norvegicus) (P23574 whole entry): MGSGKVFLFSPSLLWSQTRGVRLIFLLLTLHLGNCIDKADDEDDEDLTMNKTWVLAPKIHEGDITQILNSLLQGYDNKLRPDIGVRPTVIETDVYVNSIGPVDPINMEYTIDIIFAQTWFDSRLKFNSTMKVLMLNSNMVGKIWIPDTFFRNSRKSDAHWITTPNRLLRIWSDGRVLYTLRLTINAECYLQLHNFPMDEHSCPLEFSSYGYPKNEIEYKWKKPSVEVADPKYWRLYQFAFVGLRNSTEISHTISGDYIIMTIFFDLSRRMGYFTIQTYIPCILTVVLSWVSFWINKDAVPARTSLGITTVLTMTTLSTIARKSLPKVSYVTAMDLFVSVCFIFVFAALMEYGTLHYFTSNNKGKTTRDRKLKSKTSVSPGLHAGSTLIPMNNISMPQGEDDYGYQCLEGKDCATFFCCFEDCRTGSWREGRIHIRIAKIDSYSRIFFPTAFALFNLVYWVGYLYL

CC(O)(Cn1ccnc1)c1ccc2c(c1)Cc1ccccc1-2 (centres undefined)
ED50 (Mus musculus [1]): 10 mg/kg
ED50 (Mus musculus [2]): No effect
ED50 (Mus musculus [3]): No effect
ED50 (Mus musculus [4]): 10 mg/kg
TPE (Mus musculus [5]): 2 h
ST (Mus musculus [6]): 146.9 min

O=C(Cn1ccnc1)c1ccc2c(c1)CCc1ccccc1-2
ED50 (Mus musculus [2]): No effect
ED50 (Mus musculus [7]): 550 mg/kg
ED50 (Mus musculus [4]): 60 mg/kg
TPE (Mus musculus [5]): 2 h

O=C(Cn1ccnc1)c1ccc2ccc3ccccc3c2c1
Control [8]: 123%
Control [9]: 121%
ED50 (Mus musculus [10]): > 400 mg/kg
ED50 (Mus musculus [11]): > 400 mg/kg
ED50 (Mus musculus [4]): 52 mg/kg
TPE (Mus musculus [5]): 1 h
Binding [12]: 23%

CC1c2ccccc2-c2ccc(C(=O)Cn3ccnc3)cc21 (centres undefined)
ED50 (Mus musculus [13]): No effect
TPE (Mus musculus [5]): 2 h
ST (Mus musculus [6]): 69.7 min
ED50 (Mus musculus [14]): No effect

CC(C)c1ccc2c(c1)Cc1cc(C(=O)Cn3ccnc3)ccc1-2
ED50 (Mus musculus [2]): No effect
ED50 (Mus musculus [3]): No effect
ED50 (Mus musculus [4]): 190 mg/kg
TPE (Mus musculus [5]): 2 h

c1ccc2c(c1)Cc1cc(C3(Cn4ccnc4)OCCO3)ccc1-2
ED50 (Mus musculus [15]): No effect
ED50 (Mus musculus [11]): > 100 mg/kg
TPE (Mus musculus [5]): 4 h
ST (Mus musculus [6]): 88.7 min

OC(Cn1ccnc1)c1ccc2c(c1)Cc1ccccc1-2 (centres undefined)
ED50 (Mus musculus [16]): 400 mg/kg
ED50 (Mus musculus [17]): No effect
TPE (Mus musculus [5]): 1 h
ST (Mus musculus [6]): 118.3 min

COc1ccc2c(c1)Cc1cc(C(=O)Cn3ccnc3)ccc1-2
ED50 (Mus musculus [18]): No effect
ED50 (Mus musculus [3]): No effect
ED50 (Mus musculus [4]): 360 mg/kg
TPE (Mus musculus [5]): 2 h
ST (Mus musculus [6]): 56.9 min

O=C(Cn1ccnc1)c1ccc2c(c1)Cc1ccccc1-2
ED50 (Mus musculus [10]): > 200 mg/kg
ED50 (Mus musculus [11]): > 1000 mg/kg
TPE (Mus musculus [5]): 3 h
ST (Mus musculus [6]): 73.7 min
LD50 [19]: 504 mg/kg
LD50 [20]: 4550 mg/kg

O=C(CCCn1ccnc1)c1ccc2c(c1)Cc1ccccc1-2
ED50 (Mus musculus [21]): No effect
ED50 (Mus musculus [17]): No effect
ED50 (Mus musculus [4]): 27 mg/kg
TPE (Mus musculus [5]): 0.5 h

c1ccc2cc(CCc3ncc[nH]3)ccc2c1
ED50 (Mus musculus [22]): No effect
TPE (Mus musculus [5]): 1 h

O=C(Cn1ccnc1)c1cc2ccccc2o1
Control [8]: 99.1%
Control [9]: 142%
ED50 (Mus musculus [10]): > 400 mg/kg
ED50 (Mus musculus [23]): inactive
ED50 (Mus musculus [4]): 30 mg/kg
TPE (Mus musculus [5]): 1.5 h
Binding [24]: inactive

O=C(Cn1ccnc1)c1ccc2c(ccc3ccccc32)c1
Control [8]: 128%
Control [9]: 128%
ED50 (Mus musculus [10]): > 400 mg/kg
ED50 (Mus musculus [11]): > 400 mg/kg
ED50 (Mus musculus [4]): 150 mg/kg
TPE (Mus musculus [5]): 1 h
Binding [12]: 28%

OC(CCn1ccnc1)c1ccc2c(c1)Cc1ccccc1-2 (centres undefined)
ED50 (Mus musculus [2]): No effect
ED50 (Mus musculus [11]): > 400 mg/kg
TPE (Mus musculus [5]): 1 h
ST (Mus musculus [6]): 75 min

O=C(Cn1ccnc1)c1ccc2c(c1)Cc1cc(Br)ccc1-2
ED50 (Mus musculus [2]): No effect
ED50 (Mus musculus [3]): No effect
TPE (Mus musculus [5]): 2 h

O=C(Cn1cnc(-c2ccccc2)c1)c1ccc2c(c1)Cc1ccccc1-2
ED50 (Mus musculus [18]): No effect
ED50 (Mus musculus [25]): No effect
TPE (Mus musculus [5]): 2 h
ED50 (Mus musculus [26]): No effect

OC(Cn1ccnc1)c1ccc(CCc2ccccc2)cc1 (centres undefined) [DENZIMOL]
ED50 (Mus musculus [4]): 12 mg/kg
TPE (Mus musculus [5]): 1 h
ST (Mus musculus [6]): 157.4 min
ED50 (Mus musculus [27]): No effect

CC1(C)COC(Cn2ccnc2)(c2ccc3c(c2)Cc2ccccc2-3)OC1
TPE (Mus musculus [5]): 2 h
ED50 (Mus musculus [28]): No effect
ED50 (Mus musculus [29]): No effect

O=C(Cn1ccnc1)c1ccc2ccccc2c1 [NAFIMIDONE]
Control [8]: 102%
Control [9]: 116%
ED50 (Mus musculus [10]): > 400 mg/kg
ED50 (Mus musculus [3]): inactive
ED50 (Mus musculus [4]): 56 mg/kg
TPE (Mus musculus [5]): 1 h
ST (Mus musculus [6]): 59.1 min
